# Results from ChEMBL document CHEMBL1154242, “ent-Kaurane and cembrane diterpenoids from Isodon sculponeatus and their cytotoxicity” (J Nat Prod, 2009).
# Key:
# Type in all cases: functional, cell-based
# A549 = experiment: Cytotoxicity against human A549 cells after 48 hrs; conditions: A549, 48 h
# Method in brief: (§1)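 Cells from the Shanghai Cell Bank were kept in RPMI1640 with 15% hormone-free heat-inactivated FBS, 2 mM glutamine, 100 U/mL penicillin G and 100 µg/mL streptomycin. Seeding was 5 × 10^4 cells/mL for K562 and 4 × 10^4 cells/mL for A549 and HepG2. Cells were exposed to compound for 48 h, and viability was read by CCK-8 at 450 and 650 nm. IC50 values come from triplicate experiments.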
# HepG2 = experiment: Cytotoxicity against human HepG2 cells after 48 hrs; conditions: HepG2, 48 h; method in brief: as §1
# K562 = experiment: Cytotoxicity against human K562 cells after 48 hrs; conditions: K562, 48 h; method in brief: as §1
Structure (SMILES),IC50 (A549),IC50 (HepG2),IC50 (K562)
C=C1[C@@H]2C[C@@H](O)[C@H]3[C@@]45CO[C@@](O)([C@@H](O)[C@@H]4C(C)(C)CC[C@@H]5O)[C@]3(C2)[C@@H]1O [NERVOSANIN B],> 10000 nM,> 10000 nM,> 10000 nM
C=C1C(=O)[C@]23C[C@H]1CC[C@H]2[C@@]12CO[C@@H](O)[C@@H]1C(C)(C)[C@@H](O)C[C@@H]2OC3=O [ENEMIN],> 10000 nM,2020 nM,1620 nM
C=C1C(O)[C@]23C[C@H]1C[C@H](O)[C@H]2[C@]12CCC[C@@](C)(CO)[C@H]1[C@H](O)[C@]3(O)OC2 (some centres undefined) [SCULPONIN K],> 10000 nM,> 10000 nM,> 10000 nM
C=C1C(=O)O[C@H]2/C=C(\C)C[C@@H]3C=C(CC/C=C(\C)CC[C@H]12)C(=O)O3,1960 nM,1400 nM,1250 nM
C=C1C(=O)[C@]23C[C@H]1C[C@H](O)[C@H]2[C@@]12CO[C@@H](O)[C@@H]1C(C)(C)CC[C@@H]2OC3=O [EPINODOSIN],2100 nM,1620 nM,560 nM
C=C1[C@@H]2C[C@@H](O)[C@@H]3[C@](C2)(C(=O)O[C@H]2C[C@H](O)C(C)(C)[C@H]4[C@H](O)OC(=O)[C@@]243)[C@@H]1O [EMEMOGIN],> 10000 nM,> 10000 nM,> 10000 nM
CC1(C)CC[C@@H]2OC(=O)[C@@]34C[C@@H](C[C@H](O)[C@H]3[C@]23CO[C@@H](O)[C@H]13)[C@@H](CO)C4=O [MAOYECRYSTAL D],> 10000 nM,> 10000 nM,> 10000 nM
C=C1[C@@H]2C[C@@H](O)[C@@H]3[C@](C2)(C(=O)O[C@H]2CC[C@]4(C)[C@H]5[C@H](OC[C@@]253)O[C@@H]4O)[C@@H]1O [SCULPONIN J],> 10000 nM,> 10000 nM,> 10000 nM
C=C1C(=O)[C@]23C[C@H]1C[C@@H](O)[C@H]2[C@]12CO[C@@H]4OC[C@](C)(CC[C@@H]1OC3=O)[C@@H]42 [SCULPONEATIN A],1900 nM,1770 nM,1620 nM
C=C1C(=O)[C@]23C[C@H]1C[C@@H](O)[C@H]2[C@@]12CO[C@@H](O)[C@@H]1C(C)(C)CC[C@@H]2OC3=O [NODOSIN],> 10000 nM,1920 nM,540 nM
CC1(C)[C@H]2[C@H](O)OC[C@@]23[C@H](C[C@@H]1O)OC(=O)[C@@]12C[C@@H](C[C@@H](O)[C@H]13)[C@@]1(CCC3=C(O1)[C@]14C[C@H]3C[C@@H](O)[C@H]1[C@]13CO[C@@H]5OC[C@](C)(CC[C@@H]1OC4=O)[C@@H]53)C2=O [SCULPONIN E],1850 nM,1620 nM,2000 nM
C[C@]12CC[C@@H]3OC(=O)[C@@]45C[C@@H](C[C@@H](O)[C@H]4[C@]34CO[C@H](OC1)[C@H]24)[C@@]1(CCC2=C(O1)[C@]13C[C@H]2C[C@@H](O)[C@H]1[C@]12CO[C@@H]4OC[C@](C)(CC[C@@H]1OC3=O)[C@@H]42)C5=O [SCULPONIN D],1000 nM,1120 nM,1500 nM
C=C1[C@@H]2C[C@@H](O)[C@@H]3[C@](C2)(C(=O)O[C@H]2CC[C@@]4(C)CO[C@H]5OC[C@]23[C@H]54)[C@@H]1O [SCULPONEATIN B],> 10000 nM,> 10000 nM,> 10000 nM
C=C1C(=O)[C@]23C[C@H]1C[C@@H](O)[C@H]2[C@]12CO[C@H]4O[C@@H](O)[C@](C)(CC[C@@H]1OC3=O)[C@@H]42 [SCULPONIN G],> 10000 nM,> 10000 nM,> 10000 nM
C=C1C(=O)[C@]23C[C@H]1C[C@@H](O)[C@H]2[C@]12CO[C@@H]4O[C@H](O)[C@](C)(CC[C@@H]1OC3=O)[C@@H]42 [SCULPONIN H],> 10000 nM,> 10000 nM,> 10000 nM
C=C1[C@@H]2C[C@H](O)[C@@H]3[C@](C2)(C(=O)OC2O[C@H](O)[C@@H]4[C@@](C)(CO)CC[C@H](O)[C@]243)[C@@H]1O (some centres undefined) [SCULPONEATIN D],> 10000 nM,> 10000 nM,> 10000 nM
C=C1[C@@H]2C[C@@H](O)[C@@H]3[C@](C2)(C(=O)O[C@H]2CC[C@@]4(C)[C@H](O)O[C@H]5OC[C@]23[C@H]54)[C@@H]1O [SCULPONIN I],> 10000 nM,> 10000 nM,> 10000 nM
C=C1C(=O)O[C@H]2/C=C(\C)C[C@@H]3C=C(C/C=C/[C@@](C)(OO)CC[C@H]12)C(=O)O3,1550 nM,900 nM,1200 nM
C=C1[C@@H](O)[C@]23[C@H](O)[C@H]1CC[C@H]2[C@@]12CO[C@@]3(O)[C@@H](O)[C@@H]1C(C)(C)CC[C@@H]2O [ENMENOL],> 10000 nM,> 10000 nM,> 10000 nM
C=C1C(=O)[C@]23C[C@H]1C[C@@H](O)[C@H]2[C@@]1(COC3=O)[C@@H]2[C@H]3OC[C@]2(C)CC[C@H]1O3 [SCULPONEATIN C],2730 nM,680 nM,780 nM
C=C1[C@@H]2CC(=O)[C@H]3[C@]45C=CC[C@@](C)(CO)[C@H]4[C@H](O)[C@](O)(OC5)[C@]3(C2)[C@@H]1O [SCULPONIN L],> 10000 nM,> 10000 nM,> 10000 nM
C=C1[C@@H]2C[C@H](O)[C@@H]3[C@](C2)(C(=O)O[C@H]2C[C@H](O)C(C)(C)[C@H]4[C@H](O)OC[C@@]243)[C@@H]1OC(C)=O [SCULPONIN F],> 10000 nM,> 10000 nM,> 10000 nM
C=C1C(=O)O[C@H]2/C=C(\C)C[C@@H]3C=C(CC[C@@H](OO)C(=C)CC[C@H]12)C(=O)O3,4180 nM,3110 nM,4300 nM
